Measurements from the M2OR odorant receptor database.

Each compound was assayed against T1, UniProt Q8VGL0. Conditions: stereoisomer not certain.
T1 sequence (whole entry): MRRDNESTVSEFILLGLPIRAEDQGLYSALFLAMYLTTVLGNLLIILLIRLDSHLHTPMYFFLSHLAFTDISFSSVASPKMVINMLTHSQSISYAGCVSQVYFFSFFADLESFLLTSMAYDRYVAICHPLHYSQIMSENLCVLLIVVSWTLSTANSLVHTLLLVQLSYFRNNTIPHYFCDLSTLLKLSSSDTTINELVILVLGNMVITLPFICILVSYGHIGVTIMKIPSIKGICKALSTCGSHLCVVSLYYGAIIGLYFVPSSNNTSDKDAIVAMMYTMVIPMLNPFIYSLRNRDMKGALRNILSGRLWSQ
In short: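 Transient luciferase assays in mammalian cell lines were common, though methods varied by source. The values come from published papers and their supplementary material, with extra details from the original authors when needed. Responsive refers to a measured signal the original authors judged statistically different from baseline, and non-responsive (inactive) to the remainder.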
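Further: active if original authors judged signal statistically different from baseline.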

Row | SMILES | odorant receptor agonist call
1 | CCCO | inactive
2 | CC1CC=CCCCCCCCCCC(=O)C1 (stereo not drawn) | inactive
3 | COc1nccnc1C(C)C | inactive
4 | CCC(C)O (stereo not drawn) | inactive
5 | COc1cnccn1 | inactive
6 | O=C([O-])CCCCCCC(=O)[O-].[H+].[H+] | inactive
7 | CCc1ncc(C)nc1CC | inactive
8 | O=C([O-])CCCCCCCC(=O)[O-].[H+].[H+] | inactive
9 | CCSSCC | inactive
10 | CC=C(C)C=O | inactive
11 | OCCCCCCCCCO | inactive
12 | CCC=CCCC=CC=O | inactive
13 | C1CCOC1 | inactive
14 | CCCCCCC(C=O)=Cc1ccccc1 | inactive
15 | OCCc1ccccc1 | inactive
16 | C=C(C)C1CCC(C)C(O)C1 (stereo not drawn) | active
17 | C=CC(=C)CCC=C(C)CCC=C(C)C | inactive
18 | Cc1c(C)c(C)c(C=O)c(C)c1C | inactive
19 | CC=Cc1ccc(OC)cc1 | inactive

Row | SMILES | odorant receptor agonist call
20 | CCCCCC(=Cc1ccccc1)C(OC)OC | inactive
21 | CCc1occc(=O)c1O | inactive
22 | CSSCc1ccco1 | inactive
23 | CCCCCCCCC=CC=O | inactive
24 | CCCCCC=CCCC=O | inactive
25 | COc1ccccc1 | inactive
26 | Cc1ccc2c(c1)OCC(=O)CO2 | inactive
27 | CC(=O)C=CC1=C(C)CCCC1(C)C | inactive
28 | CCCCCC(C=O)=Cc1ccccc1 | inactive
29 | CCC(C)c1nccnc1OC (stereo not drawn) | inactive
30 | CCCCCCC=CC=O | inactive
31 | O=C(OCc1ccccc1)c1ccccc1O | inactive
32 | CCCC=O | inactive
33 | O=C(O)C1CCC1 | inactive
34 | CC(=O)C1(C)CC2=C(CCCC2(C)C)CC1C (stereo not drawn) | inactive
35 | CCCCCOC(=O)CC | inactive
36 | CCCCCCCCCCOC(C)=O | inactive
37 | CNc1ccccc1C(=O)OC | inactive
38 | CC=CC(=O)C1=C(C)CCCC1(C)C | inactive
